Measured values reported in ChEMBL document CHEMBL1121363, “DNA intercalating compounds as potential antitumor agents. 2. Preparation and properties of 7H-pyridocarbazole dimers” (1980).

How the values were obtained:
Calf thymus DNA [1] = assay: Dimer binding constant for DNA of calf thymus at pH 7.4; assay type: nucleic-acid assay; conditions: Bos taurus
Summary of the method: (§1)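 Fluorimetric competition: calf thymus DNA (B = 1.6 × 10⁻⁶ M base pairs) with ethidium dimer (6.4 × 10⁻⁷ M) equilibrated 24 h with varied dimer concentrations, 20 °C. Buffers: 0.2 M sodium acetate pH 5, or 0.1 M NaCl/0.1 M Tris-HCl pH 7.4. Ex 540/em 610 nm. Displacement curve fitted to McGhee–von Hippel equations using n set by ethidium bromide competition, giving Kap.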

Calf thymus DNA [2] = assay: Dimer binding constant for DNA of calf thymus at pH 5.; assay type: nucleic-acid assay; conditions: Bos taurus; summary of the method: as §1
Calf thymus DNA [3] = assay: Displacement of ethidium from DNA of calf thymus at pH 7.4; assay type: nucleic-acid assay; conditions: Bos taurus
Summary of the method: (§2)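 Ethidium dimer (6.4 × 10⁻⁷ M) pre-bound to calf thymus DNA (1.6 × 10⁻⁶ M base pairs), 24 h equilibration with competing dimer, 20 °C, in 0.2 M sodium acetate pH 5 or 0.1 M NaCl/0.1 M Tris-HCl pH 7.4. Fluorescence ex 540, em 610 nm. rf50 = ratio of total dimer to DNA base pairs displacing 50% of bound ethidium dimer.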

Calf thymus DNA [4] = assay: Displacement of ethidium from DNA of calf thymus at pH 5; assay type: nucleic-acid assay; conditions: Bos taurus; summary of the method: as §2
Mus musculus [5] = assay: Evaluated for the antitumor activity against L1210 Murine leukemia at optimum intraperitoneal dose 0.4 of the MTD
Mus musculus [6] = assay: Evaluated for the antitumor activity against L1210 Murine leukemia at optimum intraperitoneal dose 0.5 of the MTD
Mus musculus [7] = assay: Evaluated for the antitumor activity against L1210 Murine leukemia at optimum intraperitoneal dose 0.25 of the MTD
Mus musculus [8] = assay: Evaluated for the antitumor activity against L1210 Murine leukemia at optimum intraperitoneal dose 0.2 of the MTD
Mus musculus [9] = assay: Evaluated for the antitumor activity against L1210 Murine leukemia at optimum intraperitoneal dose 0.8 of the MTD

Row | Structure (SMILES) | K app (Calf thymus DNA [1]) | K app (Calf thymus DNA [2]) | rf50 (Calf thymus DNA [3]) | rf50 (Calf thymus DNA [4]) | T/C (Mus musculus [5]) | T/C (Mus musculus [6]) | T/C (Mus musculus [7]) | T/C (Mus musculus [8]) | T/C (Mus musculus [9])
1 | COc1ccc2c(c1)c1c3c[n+](CCN4CCCCC4)ccc3ccc1n2C | 300000 | 1.8e+06 | 20 | 9.5 |  |  |  |  | 
2 | Oc1ccc2[nH]c3ccc4cc[n+](CCN5CCC(C6CCN(CC[n+]7ccc8ccc9[nH]c%10ccc(O)cc%10c9c8c7)CC6)CC5)cc4c3c2c1.[Cl-].[Cl-] | 1e+07 | 5e+08 | 1.2 | 0.32 | 157% |  |  |  | 
3 | Oc1ccc2[nH]c3ccc4c[n+](CCN5CCC(C6CCN(CC[n+]7ccc8c(ccc9[nH]c%10ccc(O)cc%10c98)c7)CC6)CC5)ccc4c3c2c1 | 500000 | 2e+08 | 13 | 0.5 |  |  |  |  | 
4 | COc1ccc2[nH]c3ccc4cc[n+](CCCCCCCCCC[n+]5ccc6ccc7[nH]c8ccc(OC)cc8c7c6c5)cc4c3c2c1.[Br-].[Br-] | 3e+06 | 3e+06 | 3 | 2.4 |  | 124% |  |  | 
5 | COc1ccc2[nH]c3ccc4cc[n+](CCN5CCC(C6CCN(CC[n+]7ccc8ccc9[nH]c%10ccc(OC)cc%10c9c8c7)CC6)CC5)cc4c3c2c1.[Cl-].[Cl-] [DITERCALINIUM CHLORIDE] | 1e+07 | 5e+08 | 0.96 | 0.32 |  |  | 216% |  | 
6 | COc1ccc2[nH]c3ccc4cc[n+](CCN(C)CCCCCN(C)CC[n+]5ccc6ccc7[nH]c8ccc(OC)cc8c7c6c5)cc4c3c2c1 | 8e+06 | 1e+08 | 8.4 | 0.8 |  |  |  |  | 
7 | COc1ccc2c(c1)c1c3cc[n+](CCN4CCC(C5CCN(CC[n+]6ccc7c(ccc8c7c7cc(OC)ccc7n8C)c6)CC5)CC4)cc3ccc1n2C | 6e+06 | 5e+08 | 1.2 | 0.32 |  |  |  |  | 
8 | COc1ccc2[nH]c3ccc4c[n+](CCN5CCC(C6CCN(CC[n+]7ccc8c(ccc9[nH]c%10ccc(OC)cc%10c98)c7)CC6)CC5)ccc4c3c2c1.[Cl-].[Cl-] | 3e+06 | 5e+08 | 3.4 | 0.32 |  |  |  | 130% | 
9 | [Cl-].[Cl-].c1ccc2c(c1)[nH]c1ccc3cc[n+](CCN4CCC(C5CCN(CC[n+]6ccc7ccc8[nH]c9ccccc9c8c7c6)CC5)CC4)cc3c12 | 5e+06 | 3e+08 | 1.4 | 0.4 |  | 121% |  |  | 
10 | COc1ccc2[nH]c3c(C)c4cc[n+](CCN5CCC(C6CCN(CC[n+]7ccc8c(C)c9[nH]c%10ccc(OC)cc%10c9c(C)c8c7)CC6)CC5)cc4c(C)c3c2c1 | 1e+06 | 2e+08 |  |  |  |  |  |  | 
11 | COc1ccc2c(c1)c1c3c[n+](CCN4CCC(C5CCN(CC[n+]6ccc7ccc8c(c7c6)c6cc(OC)ccc6n8C)CC5)CC4)ccc3ccc1n2C.[Cl-].[Cl-] | 2e+07 | 3e+08 | 0.72 | 0.4 |  |  |  |  | 155%
12 | COc1ccc2[nH]c3ccc4cc[n+](CC(O)CN5CCC(C6CCN(CC(O)C[n+]7ccc8ccc9[nH]c%10ccc(OC)cc%10c9c8c7)CC6)CC5)cc4c3c2c1 (stereo not drawn) | 2e+07 | 1e+09 | 0.72 | 0.24 |  |  |  |  | 
13 | Cc1c2cc[n+](CCN3CCC(C4CCN(CC[n+]5ccc6c(C)c7[nH]c8ccc(O)cc8c7c(C)c6c5)CC4)CC3)cc2c(C)c2c1[nH]c1ccc(O)cc12 | 1e+06 | 1e+08 |  |  |  |  |  |  | 
14 | COc1ccc2[nH]c3ccc4cc[n+](CCN5CCC(CCCC6CCN(CC[n+]7ccc8ccc9[nH]c%10ccc(OC)cc%10c9c8c7)CC6)CC5)cc4c3c2c1 | 4e+06 | 1e+09 | 2.24 | 0.25 |  |  |  |  | 
